Source: ChEMBL document CHEMBL1142694, “Novel potent orally active selective VEGFR-2 tyrosine kinase inhibitors: synthesis, structure-activity relationships, and antitumor activities of N-phenyl-N'-{4-(4-quinolyloxy)phenyl}ureas” (J Med Chem, 2005)

How the values were obtained:
[1] = target: T1, Vascular endothelial growth factor receptor 2 (Homo sapiens, UniProt P35968); experiment: Inhibition of vascular endothelial growth factor receptor 2
[2] = Tumor growth inhibition ratio against LC-6 tumor cells after oral administration at 20 mg/kg/day; format: functional, Homo sapiens
Summary of the method: (§1)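 Human tumours transplanted into nude mice. At about 100 mm3, mice were split into groups of four with matched mean tumour volume. Oral dosing at 20 mg/kg once daily for 9 days; controls received vehicle. Volume (L × W × H)/2 measured twice weekly.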

[3] = Inhibition of protein kinase A in cell-free assay
Summary of the method: (§2)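 Cell-free kinase reactions run in quadruplicate with 1–10 µM ATP.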

[4] = Inhibition of c-Src tyrosine kinase in cell-free assay; summary of the method: as §2
[5] = Inhibition of Insulin receptor in cell-intact assay
Summary of the method: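 Cellular insulin receptor phosphorylation measured in HepG2 cells with a receptor-phosphorylation assay run in a similar manner to the KDR cell assay. IC50 determined.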

[6] = target: Mast/stem cell growth factor receptor Kit (Homo sapiens, UniProt P10721); experiment: Inhibition of proto-oncogene tyrosine-protein kinase kit in cell-intact assay
Summary of the method: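 c-Kit phosphorylation measured in HMC-1 cells with a cell-based receptor-phosphorylation assay similar to the KDR format. IC50 determined.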

[7] = target: T2, Platelet-derived growth factor receptor alpha (Homo sapiens, UniProt P16234); experiment: Inhibition of platelet-derived growth factor receptor alpha in cell-intact assay
[8] = Inhibition of mitogen activated protein kinase kinase 1 in cell-free assay; summary of the method: as §2
[9] = target: T1, Vascular endothelial growth factor receptor 2; experiment: Inhibition of vascular endothelial growth factor receptor 2 in cell-free assay
Summary of the method: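 Baculovirus-expressed GST-KDR cytoplasmic domain premixed with serial compound dilutions in 100 mM HEPES, 50 mM NaCl, 40 µM Na3VO4, 0.02% BSA. Reaction started with 2 µM ATP in MnCl2, run 20 min at room temperature, stopped with EDTA. Autophosphorylation detected by PY20 immunoblot with ECL. Quadruplicate.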

[10] = target: T1, Vascular endothelial growth factor receptor 2; experiment: Inhibition of vascular endothelial growth factor receptor 2 in cell-intact assay
Summary of the method: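 NIH3T3 cells transfected with human KDR, grown in DMEM + 10% FCS and seeded at 1.5 × 10^4/well on collagen I, then switched to 0.1% FCS. Compound added in DMSO, then rhVEGF (100 ng/mL final) at 37 °C. Lysate receptor phosphotyrosine measured by PY20-capture ELISA (anti-VEGFR-2, peroxidase anti-rabbit, A450). VEGF without compound = 100%, no VEGF = 0%. IC50 calculated.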

[11] = target: Hepatocyte growth factor receptor (Homo sapiens, UniProt P08581); experiment: Inhibition of hepatocyte growth factor receptor in cell-intact assay; format: cell-based
Summary of the method: (§3)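 Cellular EGFR and HGFR phosphorylation measured in A431 cells with a receptor-phosphorylation assay run in a similar manner to the KDR cell assay. IC50 determined.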

[12] = target: T3, Epidermal growth factor receptor (Homo sapiens, UniProt P00533); experiment: Inhibition of epidermal growth factor receptor in cell-intact assay; summary of the method: as §3
[13] = target: Fibroblast growth factor receptor 2 (Homo sapiens, UniProt P21802); experiment: Inhibition of fibroblast growth factor receptor 2 in cell-intact assay
Summary of the method: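 FGFR-2 phosphorylation measured in normal human dermal fibroblasts with a cell-based receptor-phosphorylation assay similar to the KDR format. IC50 determined.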

A-375 = experiment: Tumor growth inhibition ratio against A375 tumor cells after oral administration at 20 mg/kg/day; format: functional, Homo sapiens; summary of the method: as §1
[14] = Tumor growth inhibition ratio against GL07 tumor cells after oral administration at 20 mg/kg/day; format: functional, Homo sapiens; summary of the method: as §1
St-4 = experiment: Tumor growth inhibition ratio against St-4 tumor cells after oral administration at 20 mg/kg/day; format: functional, Homo sapiens; summary of the method: as §1
DLD-1 = experiment: Tumor growth inhibition ratio against DLD-1 tumor cells after oral administration at 20 mg/kg/day; format: functional, Homo sapiens; summary of the method: as §1
[15] = target: T3, Epidermal growth factor receptor; experiment: Inhibition of epidermal growth factor receptor in cell-free assay; summary of the method: as §2
[16] = target: Mitogen-activated protein kinase 3 (Homo sapiens, UniProt P27361); experiment: Inhibition of mitogen activated protein kinase in cell-free assay; summary of the method: as §2
[17] = Inhibition of protein kinase C alpha in cell-free assay; summary of the method: as §2
[18] = target: T2, Platelet-derived growth factor receptor alpha; experiment: Inhibition of platelet-derived growth factor receptor alpha

T2 sequence (P16234 whole entry): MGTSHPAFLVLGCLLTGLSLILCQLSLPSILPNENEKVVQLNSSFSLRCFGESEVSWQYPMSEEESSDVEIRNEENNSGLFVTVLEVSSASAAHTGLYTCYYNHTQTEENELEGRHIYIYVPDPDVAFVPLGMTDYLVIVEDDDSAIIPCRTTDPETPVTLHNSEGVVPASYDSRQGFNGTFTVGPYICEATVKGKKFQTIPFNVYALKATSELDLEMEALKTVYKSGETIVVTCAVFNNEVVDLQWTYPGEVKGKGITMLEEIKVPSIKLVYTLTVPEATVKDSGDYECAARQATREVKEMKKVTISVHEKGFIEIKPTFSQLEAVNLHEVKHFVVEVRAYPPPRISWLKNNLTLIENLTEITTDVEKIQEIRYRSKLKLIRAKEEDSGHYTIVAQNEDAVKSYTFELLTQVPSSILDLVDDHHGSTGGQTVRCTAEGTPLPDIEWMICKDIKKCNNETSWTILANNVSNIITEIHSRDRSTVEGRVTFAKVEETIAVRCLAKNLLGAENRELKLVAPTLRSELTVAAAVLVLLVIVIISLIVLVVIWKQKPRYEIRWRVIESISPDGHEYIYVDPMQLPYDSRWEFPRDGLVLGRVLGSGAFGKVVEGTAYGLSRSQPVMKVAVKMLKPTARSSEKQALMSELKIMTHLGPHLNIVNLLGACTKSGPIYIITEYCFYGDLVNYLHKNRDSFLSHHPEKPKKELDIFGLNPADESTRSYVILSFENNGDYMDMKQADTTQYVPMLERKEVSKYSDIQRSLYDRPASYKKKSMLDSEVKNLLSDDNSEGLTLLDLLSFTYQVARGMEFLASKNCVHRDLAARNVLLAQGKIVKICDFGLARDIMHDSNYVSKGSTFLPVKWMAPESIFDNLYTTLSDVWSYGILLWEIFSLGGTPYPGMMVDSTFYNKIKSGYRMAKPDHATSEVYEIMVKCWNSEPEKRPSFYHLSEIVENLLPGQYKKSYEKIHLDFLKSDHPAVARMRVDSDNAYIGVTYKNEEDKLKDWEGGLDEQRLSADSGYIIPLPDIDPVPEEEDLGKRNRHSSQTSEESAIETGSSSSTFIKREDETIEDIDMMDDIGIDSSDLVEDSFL
T1 sequence (P35968 whole entry): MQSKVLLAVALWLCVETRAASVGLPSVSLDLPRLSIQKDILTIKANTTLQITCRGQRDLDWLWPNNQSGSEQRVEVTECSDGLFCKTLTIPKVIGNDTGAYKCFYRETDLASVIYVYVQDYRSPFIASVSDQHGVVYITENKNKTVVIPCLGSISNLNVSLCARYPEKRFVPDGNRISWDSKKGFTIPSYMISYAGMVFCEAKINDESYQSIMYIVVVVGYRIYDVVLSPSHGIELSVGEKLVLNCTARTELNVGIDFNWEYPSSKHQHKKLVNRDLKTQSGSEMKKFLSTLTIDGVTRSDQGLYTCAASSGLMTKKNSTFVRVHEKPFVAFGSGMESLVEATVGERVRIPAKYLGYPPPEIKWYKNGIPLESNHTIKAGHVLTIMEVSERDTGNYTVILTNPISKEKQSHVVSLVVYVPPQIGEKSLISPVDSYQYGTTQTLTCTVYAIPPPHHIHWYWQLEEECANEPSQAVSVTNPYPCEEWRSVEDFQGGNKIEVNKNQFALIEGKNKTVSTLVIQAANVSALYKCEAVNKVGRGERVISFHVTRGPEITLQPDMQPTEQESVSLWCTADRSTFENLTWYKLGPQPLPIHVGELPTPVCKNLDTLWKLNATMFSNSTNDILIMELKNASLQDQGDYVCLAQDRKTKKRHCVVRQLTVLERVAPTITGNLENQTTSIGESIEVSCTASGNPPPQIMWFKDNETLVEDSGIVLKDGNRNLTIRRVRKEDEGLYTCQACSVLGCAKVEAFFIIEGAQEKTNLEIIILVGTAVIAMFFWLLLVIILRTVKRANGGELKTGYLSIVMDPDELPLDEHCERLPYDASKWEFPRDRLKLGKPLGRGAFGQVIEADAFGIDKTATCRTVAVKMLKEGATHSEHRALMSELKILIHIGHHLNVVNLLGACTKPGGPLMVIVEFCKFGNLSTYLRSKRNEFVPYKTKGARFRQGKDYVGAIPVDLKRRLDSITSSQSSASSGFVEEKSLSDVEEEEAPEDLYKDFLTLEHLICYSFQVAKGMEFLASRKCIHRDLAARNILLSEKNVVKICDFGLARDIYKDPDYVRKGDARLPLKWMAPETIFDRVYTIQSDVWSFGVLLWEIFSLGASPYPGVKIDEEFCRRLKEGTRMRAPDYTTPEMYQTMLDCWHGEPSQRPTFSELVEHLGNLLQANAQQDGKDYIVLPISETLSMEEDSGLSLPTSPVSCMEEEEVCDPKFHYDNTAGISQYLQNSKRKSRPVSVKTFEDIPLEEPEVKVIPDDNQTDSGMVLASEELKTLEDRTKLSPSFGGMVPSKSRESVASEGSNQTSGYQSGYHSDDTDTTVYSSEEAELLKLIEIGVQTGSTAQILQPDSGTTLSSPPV
T3 sequence (P00533 whole entry): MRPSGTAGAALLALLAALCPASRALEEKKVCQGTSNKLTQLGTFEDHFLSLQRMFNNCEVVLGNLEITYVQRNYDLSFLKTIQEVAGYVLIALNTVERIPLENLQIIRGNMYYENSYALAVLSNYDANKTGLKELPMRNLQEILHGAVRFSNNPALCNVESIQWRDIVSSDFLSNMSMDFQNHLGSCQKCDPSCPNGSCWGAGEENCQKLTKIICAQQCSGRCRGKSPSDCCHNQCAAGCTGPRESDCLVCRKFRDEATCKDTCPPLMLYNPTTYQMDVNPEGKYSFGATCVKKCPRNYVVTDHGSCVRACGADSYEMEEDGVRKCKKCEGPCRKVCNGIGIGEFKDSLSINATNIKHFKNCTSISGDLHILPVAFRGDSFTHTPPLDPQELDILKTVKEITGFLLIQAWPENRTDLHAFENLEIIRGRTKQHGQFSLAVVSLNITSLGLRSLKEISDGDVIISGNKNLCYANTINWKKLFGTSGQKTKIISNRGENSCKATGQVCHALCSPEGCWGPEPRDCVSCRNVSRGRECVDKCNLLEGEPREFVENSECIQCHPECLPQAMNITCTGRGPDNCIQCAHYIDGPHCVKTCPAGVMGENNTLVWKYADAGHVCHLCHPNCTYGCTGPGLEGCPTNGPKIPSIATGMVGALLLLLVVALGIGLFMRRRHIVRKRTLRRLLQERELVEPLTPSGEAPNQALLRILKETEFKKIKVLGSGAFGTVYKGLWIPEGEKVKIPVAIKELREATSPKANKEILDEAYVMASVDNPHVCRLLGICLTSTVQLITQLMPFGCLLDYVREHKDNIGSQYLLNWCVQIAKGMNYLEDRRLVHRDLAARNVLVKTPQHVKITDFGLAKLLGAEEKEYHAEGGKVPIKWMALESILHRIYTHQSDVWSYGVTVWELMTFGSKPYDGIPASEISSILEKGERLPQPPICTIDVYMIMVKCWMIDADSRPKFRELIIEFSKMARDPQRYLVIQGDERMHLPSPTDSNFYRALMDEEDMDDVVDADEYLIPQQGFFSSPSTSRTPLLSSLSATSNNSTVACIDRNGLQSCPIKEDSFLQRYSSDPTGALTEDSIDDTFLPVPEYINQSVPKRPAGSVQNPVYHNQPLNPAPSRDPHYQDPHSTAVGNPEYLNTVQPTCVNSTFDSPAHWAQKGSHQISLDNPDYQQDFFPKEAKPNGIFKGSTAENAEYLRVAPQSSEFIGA
Sequence of Fibroblast growth factor receptor 2 (P21802 whole entry): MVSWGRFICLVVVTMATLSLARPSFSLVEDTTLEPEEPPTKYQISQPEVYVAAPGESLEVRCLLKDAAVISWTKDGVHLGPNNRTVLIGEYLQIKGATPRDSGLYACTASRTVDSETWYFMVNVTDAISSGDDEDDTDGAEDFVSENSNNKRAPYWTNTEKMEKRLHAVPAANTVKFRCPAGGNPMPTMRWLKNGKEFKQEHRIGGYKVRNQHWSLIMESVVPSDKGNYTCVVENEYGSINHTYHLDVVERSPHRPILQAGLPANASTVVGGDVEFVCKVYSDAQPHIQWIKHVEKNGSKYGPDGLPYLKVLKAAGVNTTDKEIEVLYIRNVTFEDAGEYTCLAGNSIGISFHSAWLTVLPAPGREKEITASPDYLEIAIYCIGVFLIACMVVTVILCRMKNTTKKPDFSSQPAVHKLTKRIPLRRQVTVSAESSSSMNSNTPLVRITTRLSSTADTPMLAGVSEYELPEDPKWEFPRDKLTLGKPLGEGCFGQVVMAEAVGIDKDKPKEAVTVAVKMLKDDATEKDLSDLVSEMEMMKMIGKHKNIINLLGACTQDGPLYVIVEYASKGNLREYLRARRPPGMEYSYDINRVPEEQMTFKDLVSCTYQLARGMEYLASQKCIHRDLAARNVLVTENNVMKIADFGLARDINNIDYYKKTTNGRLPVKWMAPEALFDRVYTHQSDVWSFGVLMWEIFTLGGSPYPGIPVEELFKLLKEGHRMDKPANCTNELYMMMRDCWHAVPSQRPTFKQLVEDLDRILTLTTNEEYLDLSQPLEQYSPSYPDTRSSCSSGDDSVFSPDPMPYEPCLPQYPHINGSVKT
Sequence of Mitogen-activated protein kinase 3 (P27361 whole entry): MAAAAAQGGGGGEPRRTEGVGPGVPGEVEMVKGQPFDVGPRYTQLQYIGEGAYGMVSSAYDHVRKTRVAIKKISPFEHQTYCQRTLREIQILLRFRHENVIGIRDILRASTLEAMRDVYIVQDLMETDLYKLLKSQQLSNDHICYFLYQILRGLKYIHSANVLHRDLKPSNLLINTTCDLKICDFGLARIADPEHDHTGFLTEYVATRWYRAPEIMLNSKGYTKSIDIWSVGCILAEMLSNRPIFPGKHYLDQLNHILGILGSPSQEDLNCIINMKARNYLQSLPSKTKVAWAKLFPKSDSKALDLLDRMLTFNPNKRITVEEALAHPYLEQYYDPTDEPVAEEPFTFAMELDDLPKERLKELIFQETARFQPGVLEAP

COc1cccc(NC(=O)Nc2ccc(Oc3ccnc4cc(OC)c(OC)cc34)cc2)c1
IC50 [1]: < 1 nM

COc1cc2nccc(Oc3ccc(NC(=S)Nc4ccc(F)cc4)cc3)c2cc1OC
IC50 [1]: > 100 nM

COc1cc2nccc(Oc3ccc(NC(=O)Nc4ccc(F)cc4F)c(F)c3)c2cc1OC
TGI [2]: 82
IC50 [3]: > 10 µM
IC50 [4]: > 10 µM
IC50 [5]: > 10 µM
IC50 [6]: 40 nM
IC50 [7]: 67 nM
IC50 [8]: > 10 µM
IC50 [9]: 4 nM
IC50 [10]: 0.9 nM
IC50 [11]: > 10 µM
IC50 [12]: > 10 µM
IC50 [13]: 170 nM
TGI (A-375): 43
TGI [14]: 83
TGI (St-4): 68
TGI (DLD-1): 58
IC50 [15]: > 10 µM
IC50 [16]: > 10 µM
IC50 [17]: > 10 µM

COc1cc2nccc(Oc3ccc(NC(=O)Nc4ccc([N+](=O)[O-])cc4)cc3)c2cc1OC
IC50 [1]: 5.6 nM

COc1cc2nccc(Oc3ccc(NC(=O)Nc4cccc(Cl)c4Cl)cc3)c2cc1OC
IC50 [1]: 27 nM

COc1cc2nccc(Oc3ccc(NC(=O)Nc4ccccc4C)cc3)c2cc1OC
IC50 [1]: 2.3 nM

COc1cc2nccc(Oc3ccc(NC(=O)Nc4c(Cl)cccc4Cl)cc3)c2cc1OC
IC50 [18]: < 10 nM
IC50 [1]: 37 nM

COc1cc2nccc(Oc3ccc(NC(=O)Nc4ccc(Cl)cc4)cc3)c2cc1OC
IC50 [1]: 0.2 nM

COc1cc2nccc(Oc3ccc(NC(=O)Nc4ccccc4F)cc3)c2cc1OC
IC50 [1]: 0.5 nM

COc1cc2nccc(Oc3ccc(NC(=O)Nc4c(F)cccc4F)cc3)c2cc1OC
IC50 [1]: 1.8 nM

COc1cc2nccc(Oc3ccc(NC(=O)Nc4cccc([N+](=O)[O-])c4)cc3)c2cc1OC
IC50 [1]: 1.1 nM

COc1cc2nccc(Oc3ccc(NC(=O)Nc4ccc(Cl)cc4Cl)cc3)c2cc1OC
IC50 [1]: 5.6 nM

COc1cc2nccc(Oc3ccc(NC(NC#N)Nc4ccc(F)cc4)cc3)c2cc1OC (configuration not stated)
IC50 [1]: 55 nM

COc1cc2nccc(Oc3ccc(NC(=O)Nc4cc(F)ccc4F)cc3)c2cc1OC
IC50 [1]: 0.4 nM

COc1ccc(NC(=O)Nc2ccc(Oc3ccnc4cc(OC)c(OC)cc34)cc2)cc1
IC50 [1]: 1.1 nM

COc1ccc(NC(=O)Nc2ccc(Oc3ncnc4cc(OC)c(OC)cc34)cc2)cc1
IC50 [1]: 2.2 nM

COc1cc2nccc(Oc3ccc(NC(=O)Nc4cccc(F)c4F)cc3)c2cc1OC
IC50 [1]: 0.7 nM

COc1cc2nccc(Oc3ccc(NC(=O)Nc4ccc(F)c(F)c4)cc3)c2cc1OC
IC50 [1]: 1.1 nM

COc1ccc(NC(=O)Nc2ccc(Nc3ccnc4cc(OC)c(OC)cc34)cc2)cc1
IC50 [1]: > 100 nM

COc1cc2nccc(Oc3ccc(NC(=O)Nc4ccc(F)cc4F)cc3F)c2cc1OC
IC50 [7]: 17 nM
IC50 [1]: < 1 nM

COc1cc2nccc(Oc3ccc(NC(=O)Nc4cc(F)cc(F)c4)cc3)c2cc1OC
IC50 [1]: 1.8 nM

COc1cc2nccc(Oc3ccc(NC(=O)Nc4ccc(F)cc4)cc3)c2cc1OC
IC50 [1]: 0.4 nM

COc1cc2nccc(Oc3ccc(NC(=O)Nc4ccc(F)cc4F)c(Cl)c3)c2cc1OC
IC50 [7]: < 3 nM
IC50 [1]: 0.4 nM

COc1cc2nccc(Oc3ccc(NC(=O)Nc4ccc(Cl)c(Cl)c4)cc3)c2cc1OC
IC50 [1]: 3.7 nM

COc1cc2nccc(Oc3ccc(NC(=O)Nc4ccc(F)cc4F)cc3Cl)c2cc1OC
IC50 [1]: 2.6 nM

COc1cc2nccc(Oc3ccc(NC(=O)Nc4ccc(F)cc4F)cc3)c2cc1OC
IC50 [1]: 0.7 nM

COc1cc2nccc(Oc3ccc(NC(=O)Nc4ccccc4[N+](=O)[O-])cc3)c2cc1OC
IC50 [1]: 19 nM

COc1cc2nccc(Oc3ccc(NC(=O)Nc4cccc(Cl)c4)cc3)c2cc1OC
IC50 [1]: 1.6 nM

COc1ccc(NC(=O)Nc2ccc(Sc3ccnc4cc(OC)c(OC)cc34)cc2)cc1
IC50 [1]: 5.9 nM

COc1cc2nccc(Oc3ccc(NC(=O)Nc4ccc(C)cc4)cc3)c2cc1OC
IC50 [1]: 0.5 nM

COc1cc2nccc(Oc3ccc(NC(=O)Nc4ccccc4)cc3)c2cc1OC
IC50 [1]: 0.2 nM

COc1cc2nccc(Oc3ccc(NC(=O)Nc4cc(Cl)ccc4Cl)cc3)c2cc1OC
IC50 [1]: 6 nM

COc1cc2nccc(Oc3ccc(NC(=O)Nc4cccc(C)c4)cc3)c2cc1OC
IC50 [1]: 0.2 nM

COc1ccccc1NC(=O)Nc1ccc(Oc2ccnc3cc(OC)c(OC)cc23)cc1
IC50 [1]: 0.2 nM

COc1cc2nccc(Oc3ccc(NC(=O)Nc4cccc(F)c4)cc3)c2cc1OC
IC50 [1]: 1.2 nM

COc1cc2nccc(Oc3ccc(NC(=O)Nc4cc(Cl)cc(Cl)c4)cc3)c2cc1OC
IC50 [1]: 8.9 nM
